According to ChEMBL document CHEMBL1135752, “Pyrazolopyrimidine-2,4-dione sulfonamides: novel and selective calcitonin inducers” (J Med Chem, 2002):

Key:
Phosphodiesterase 4 [1] = target: T1, Phosphodiesterase 4 (Homo sapiens, UniProt P27815+Q08499+Q07343+Q08493); assay: Percent Rolipram activity of a standard U937 cell phosphodiesterase 4 (PDE4) enzyme assay at 30 uM of compound; type: cell-based; conditions: U-937
In short: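 U937 cell PDE4 enzyme assay with compound at 30 µM. Activity is scaled and reported as percent of rolipram activity.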

[2] = Increased transcription of human calcitonin luciferase reporter gene at 30 uM; type: functional
In short: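 Luciferase reporter gene under control of the human calcitonin gene/promoter, used to measure transcription activation. Compound tested at 30 µM. Read-out is the transcription activation ratio: luciferase activity with compound divided by luciferase activity in untreated control.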

[3] = Ability to increase Human calcitonin secretion; type: functional
In short: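 Calcitonin secretion assay with radioimmunoassay read-out, measuring the rise in cellular levels and secretion of human CT. Compound tested at 30 µM. Value is the ratio of secretion with compound to secretion in untreated control; average precision error reported as 10-33%.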

Phosphodiesterase 4 [4] = target: T1, Phosphodiesterase 4; assay: Inhibition of phosphodiesterase 4 (PDE4); type: protein assay

| Compound | Activity (Phosphodiesterase 4 [1]) [%] | CT-luci TAR [2] [T/C] | IC50 (Phosphodiesterase 4 [4]) [µM] | CTS increase [3] |
| --- | --- | --- | --- | --- |
| CCCCn1c(=O)c2cn(S(=O)(=O)c3cccc4cccnc34)nc2n(CCCC)c1=O | 96 | 2.9 | – | 4.8 |
| CCCCn1c(=O)c2nn(S(=O)(=O)c3ccc4ccccc4c3)cc2n(CCCC)c1=O | 66 | 1.8 | – | 4.9 |
| CCCCn1c(=O)c2c(ncn2CC(C)=O)n(CCCC)c1=O | 100 | 2.1 | – | 3.5 |
| CCCCn1c(=O)c2nn(S(=O)(=O)c3cccc(C(F)(F)F)c3)cc2n(CCCC)c1=O | 32 | 1.8 | – | 3.8 |
| CCCCn1c(=O)c2nn(S(=O)(=O)c3cccc4cccnc34)cc2n(CCCC)c1=O | 59 | 2.2 | – | 3.8 |
| CCCCn1c(=O)c2nn(S(=O)(=O)Cc3ccccc3)cc2n(CCCC)c1=O | 65 | 1.5 | – | 2.6 |
| CCCCn1c(=O)c2nn(S(=O)(=O)c3cc(Cl)c(Cl)s3)cc2n(CCCC)c1=O | 59 | 1.7 | – | 3.4 |
| CCCCn1c(=O)c2nn(S(=O)(=O)c3ccc(C(C)(C)C)cc3)cc2n(CCCC)c1=O | 37 | 2.3 | – | 4.5 |
| CCCCn1c(=O)c2cn(S(=O)(=O)c3ccc(C(C)(C)C)cc3)nc2n(CCCC)c1=O | 57 | 2.6 | – | 2.9 |

Further lines, with some results ahead:

| Activity (Phosphodiesterase 4 [1]) [%] | CT-luci TAR [2] [T/C] | IC50 (Phosphodiesterase 4 [4]) [µM] | Compound | CTS increase [3] |
| --- | --- | --- | --- | --- |
| 69 | 1.3 | 4.9 | CCCCn1c(=O)c2nn(S(=O)(=O)CCCCl)cc2n(CCCC)c1=O | 4.4 |
| 93 | 1.8 | – | CCCCn1c(=O)c2cn(S(C)(=O)=O)nc2n(CCCC)c1=O | 3.9 |
| 32 | 3.6 | – | CCCCn1c(=O)c2cn(S(=O)(=O)c3ccccc3C#N)nc2n(CCCC)c1=O | 3.4 |
| 60 | 2.1 | – | CCCCn1c(=O)c2nn(S(C)(=O)=O)cc2n(CCCC)c1=O | 0.9 |
| 52 | 2 | – | CCCCn1c(=O)c2cn(S(=O)(=O)Cc3ccccc3)nc2n(CCCC)c1=O | 3.4 |
| 16 | 3.2 | – | CCCCn1c(=O)c2cn(S(=O)(=O)c3cc(Cl)c(Cl)s3)nc2n(CCCC)c1=O | 3 |
| 66 | 1.9 | 4.9 | CCCCn1c(=O)c2cn(S(=O)(=O)CCCCl)nc2n(CCCC)c1=O | 2.7 |
